Reference: ChEMBL document CHEMBL4219150, “Fragment-Based Approach to Targeting Inosine-5'-monophosphate Dehydrogenase (IMPDH) from Mycobacterium tuberculosis” (J Med Chem, 2018)
In brackets after ≈: the same amount, converted by molar mass.

How the values were obtained:
[1] = tested on: Mycobacterium tuberculosis; assay: Antibacterial activity against Mycobacterium tuberculosis ATCC 27294 after 7 days by broth microdilution method; assay type: functional; conditions: ATCC 27294, 168 h
[2] = molecular target: Inosine-5'-monophosphate dehydrogenase (Mycobacterium tuberculosis (strain ATCC 25618 / H37Rv)) (UniProt P9WKI7); assay: Uncompetitive inhibition of Mycobacterium tuberculosis H37Rv IMPDH assessed as reduction in NADH production preincubated for 5 mins followed by substrate IMP addition at increasing concentration measured for 32 mins in presence of a constant concentration of NAD+ by Lineweaver-Burk plot analysis
[3] = tested on: Mycobacterium tuberculosis; assay: Antibacterial activity against Mycobacterium tuberculosis after 7 days by Alamar Blue assay; assay type: functional; conditions: 168 h
Method in brief: (§1)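 Mtb H37Rv grown to mid-exponential phase in Middlebrook 7H9 with OADC, 0.2% glycerol, 0.05% Tween-80. Compounds in DMSO (1%) tested at 8 concentrations; rifampin and isoniazid as positive controls. ~10^5 bacteria per well, 37°C for 7 d, then Alamar Blue for a further 24 h at 37°C. Fluorescence read at ex 544/em 590 nm. Data normalised to min/max inhibition controls; MIC90 taken from the dose-response curve.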

[4] = tested on: Mycobacterium tuberculosis; assay: Antibacterial activity against Mycobacterium tuberculosis H37Rv assessed as inhibition of bacterial growth after 7 days by alamar blue fluorescence-based broth microdilution assay; assay type: functional; conditions: 168 h; method in brief: as §1
[5] = tested on: Mycobacterium tuberculosis; assay: Antibacterial activity against Mycobacterium tuberculosis; assay type: functional; method in brief: as §1

Inosine-5'-monophosphate dehydrogenase (Mycobacterium tuberculosis (strain ATCC 25618 / H37Rv)), sequence (P9WKI7 whole entry): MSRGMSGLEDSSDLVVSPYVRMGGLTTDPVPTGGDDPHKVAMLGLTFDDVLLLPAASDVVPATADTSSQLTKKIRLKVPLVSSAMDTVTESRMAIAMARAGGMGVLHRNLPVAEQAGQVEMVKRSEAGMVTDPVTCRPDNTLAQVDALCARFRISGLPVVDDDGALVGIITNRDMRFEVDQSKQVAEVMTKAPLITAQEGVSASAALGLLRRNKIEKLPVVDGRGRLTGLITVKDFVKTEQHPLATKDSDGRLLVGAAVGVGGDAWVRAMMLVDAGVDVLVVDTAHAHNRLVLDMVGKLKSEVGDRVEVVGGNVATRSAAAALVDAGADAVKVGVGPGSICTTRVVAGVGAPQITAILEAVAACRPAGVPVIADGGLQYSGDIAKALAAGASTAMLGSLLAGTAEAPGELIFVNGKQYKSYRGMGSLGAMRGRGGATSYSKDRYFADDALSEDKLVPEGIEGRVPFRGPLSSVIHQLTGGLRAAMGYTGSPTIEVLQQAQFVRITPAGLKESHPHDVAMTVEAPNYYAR

Row | SMILES | MIC90 [4] [µM] | also measured
1 | C=C(C)c1cccc(C(C)(C)NC(=O)Nc2ccc(Cl)c(C(=O)N(C)C)c2)c1 |  | MIC [1]: 5 µM (≈ 2 µg/mL)
2 | COc1ccc(OC(C)C(=O)Nc2ccc(I)cc2)cc1 (stereo not given) |  | alphaKi [2]: 0.603 µM; MIC [3]: 12.5 µM (≈ 4.97 µg/mL)
3 | CC(Oc1ccc(-c2cn(C)cn2)cc1)C(=O)Nc1nc(-c2ccc(Br)cc2)co1 (stereo not given) | ≥ 50 | 
4 | Cc1n[nH]c(C)c1S(=O)(=O)Nc1ccc2c[nH]nc2c1 |  | MIC [5]: 2 µM (≈ 0.583 µg/mL)
5 | CC(Oc1ccc(-c2cn(C)cn2)cc1)C(=O)Nc1nc(-c2ccc(N3CCOCC3)cc2)c[nH]1 (stereo not given) | ≥ 50 | 
6 | CC(Oc1ccc(-c2cn(C)cn2)cc1)C(=O)Nc1ccc(I)cc1 (stereo not given) | ≥ 50 | 
7 | C[C@H](Oc1ccc(-c2cn(C)cn2)cc1)C(=O)Nc1nc(-c2ccc(Br)cc2)c[nH]1 | ≥ 50 | 
8 | CC(Oc1ccc(-c2cn(C)cn2)cc1)C(=O)Nc1nc(-c2ccccc2)c[nH]1 (stereo not given) | ≥ 50 | 
9 | COc1ccc(-c2c[nH]c(NC(=O)C(C)Oc3ccc(-c4cn(C)cn4)cc3)n2)cc1 (stereo not given) | ≥ 50 | 
10 | CC(Oc1ccc(-c2cn(C)cn2)cc1)C(=O)Nc1nc(-c2ccc(Br)cc2)c[nH]1 (stereo not given) | ≥ 50 | 
11 | CC(Oc1ccc(-c2cn(C)cn2)cc1)C(=O)Nc1ccccc1 (stereo not given) | ≥ 50 | 
12 | O=C(C1CCCCC1)N1CCN(S(=O)(=O)c2ccc3cnccc3c2)CC1 |  | MIC [5]: 1.9 µM (≈ 0.736 µg/mL)
13 | COc1c(C)c2c(c(O)c1C/C=C(\C)Cn1cc(COC[C@H]3O[C@@H](n4cnc5c(N)ncnc54)[C@H](O)[C@@H]3O)nn1)C(=O)OC2 |  | MIC [1]: 100 µM (≈ 60.9 µg/mL)
14 | CC(Oc1ccc(-c2cn(C)cn2)cc1)C(=O)Nc1nc(-c2ccc(I)cc2)c[nH]1 (stereo not given) | ≥ 50 | 
